Test results taken from ChEMBL document CHEMBL4229344 (Eur J Med Chem, 2018).
Activity calls are given as the source filed them. No cut-off for these calls is given here.

Key:
[1] = system: Tyrosine-protein kinase ABL1 (Homo sapiens), P00519 [H396P]; test: Binding affinity to human non-phosphorylated ABL1 H396P mutant (S229 to K512 residues) expressed in mammalian expression system assessed as residual binding level at 1 uM by Kinomescan method relative to control
Outline: (§1)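 Kinome-wide single-concentration binding screen (KINOMEscan) at 1 μM against a panel of 468 purified kinases and mutants. Read-out is relative binding of each kinase compared with control. Selectivity across the panel was summarised as an S(10) score.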

[2] = target: Aurora kinase B (Homo sapiens) (UniProt Q96GD4); test: Binding affinity to wild-type human partial length AURKB (D25 to A303 residues) expressed in mammalian expression system assessed as residual binding level at 1 uM by Kinomescan method relative to control
Sequence of Aurora kinase B (Homo sapiens) (Q96GD4 whole entry, the tested form may be a part): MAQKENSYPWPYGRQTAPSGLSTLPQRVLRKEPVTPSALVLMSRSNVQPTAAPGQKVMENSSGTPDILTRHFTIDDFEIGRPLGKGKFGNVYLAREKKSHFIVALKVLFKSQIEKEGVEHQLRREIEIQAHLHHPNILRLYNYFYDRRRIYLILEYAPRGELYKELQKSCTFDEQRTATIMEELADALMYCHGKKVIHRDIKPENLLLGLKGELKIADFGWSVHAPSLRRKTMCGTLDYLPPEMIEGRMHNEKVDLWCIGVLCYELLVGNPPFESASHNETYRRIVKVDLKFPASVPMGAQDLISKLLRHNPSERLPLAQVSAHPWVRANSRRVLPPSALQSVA
Outline: (§2)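 Single-concentration KINOMEscan (DiscoverX) binding screen at 1 μM against a panel of 468 purified kinases and mutants. The read-out is binding relative to control.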

[3] = target: Cyclin-dependent kinase 4/cyclin D1 (Homo sapiens) (UniProt P11802+P24385); test: Binding affinity to wild-type human full length CDK4/cyclinD1 (M1 to E303 residues) expressed in mammalian expression system assessed as residual binding level at 1 uM by Kinomescan method relative to control
Outline: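 Single-concentration (1 μM) competition-binding screen run by KINOMEscan against a panel of 468 purified kinases and mutants. The read-out is the relative binding activity of the test compound to each kinase.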

[4] = target: Cyclin-dependent kinase-like 5 (Homo sapiens) (UniProt O76039); test: Binding affinity to wild-type human partial length CDKL5 (M1 to S337 residues) expressed in mammalian expression system assessed as residual binding level at 1 uM by Kinomescan method relative to control
[5] = target: Ephrin type-A receptor 8 (Homo sapiens) (UniProt P29322); test: Binding affinity to wild-type human partial length EPHA8 (Q608 to C920 residues) expressed in bacterial expression system assessed as residual binding level at 1 uM by Kinomescan method relative to control
Outline: (§3)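 Kinome-wide competition binding screen against a panel of 468 purified kinases/mutants, with the test compound at a single concentration of 1 μM. Read-out is the relative binding activity of each kinase in the presence of compound.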

[6] = system: Receptor-type tyrosine-protein kinase FLT3 (Homo sapiens), P36888 [D835Y]; test: Binding affinity to human partial length FLT3 D835Y mutant (Q580 to Y969 residues) expressed in bacterial expression system assessed as residual binding level at 1 uM by Kinomescan method relative to control; outline: as §1
[7] = system: Receptor-type tyrosine-protein kinase FLT3 (Homo sapiens), P36888 [UNDEFINED MUTATION]; test: Binding affinity to human partial length FLT3 ITD mutant expressed in bacterial expression system assessed as residual binding level at 1 uM by Kinomescan method relative to control; outline: as §1
[8] = target: Interleukin-1 receptor-associated kinase 1 (Homo sapiens) (UniProt P51617); test: Binding affinity to wild-type human partial length IRAK1 (R194 to S712 residues) expressed in mammalian expression system assessed as residual binding level at 1 uM by Kinomescan method relative to control
[9] = target: Mitogen-activated protein kinase 10 (Homo sapiens) (UniProt P53779); test: Binding affinity to wild-type human partial length JNK3 (V28 to Q422 residues) expressed in mammalian expression system assessed as residual binding level at 1 uM by Kinomescan method relative to control; outline: as §3
Sequence of Mitogen-activated protein kinase 10 (Homo sapiens) (P53779 whole entry, the tested form may be a part): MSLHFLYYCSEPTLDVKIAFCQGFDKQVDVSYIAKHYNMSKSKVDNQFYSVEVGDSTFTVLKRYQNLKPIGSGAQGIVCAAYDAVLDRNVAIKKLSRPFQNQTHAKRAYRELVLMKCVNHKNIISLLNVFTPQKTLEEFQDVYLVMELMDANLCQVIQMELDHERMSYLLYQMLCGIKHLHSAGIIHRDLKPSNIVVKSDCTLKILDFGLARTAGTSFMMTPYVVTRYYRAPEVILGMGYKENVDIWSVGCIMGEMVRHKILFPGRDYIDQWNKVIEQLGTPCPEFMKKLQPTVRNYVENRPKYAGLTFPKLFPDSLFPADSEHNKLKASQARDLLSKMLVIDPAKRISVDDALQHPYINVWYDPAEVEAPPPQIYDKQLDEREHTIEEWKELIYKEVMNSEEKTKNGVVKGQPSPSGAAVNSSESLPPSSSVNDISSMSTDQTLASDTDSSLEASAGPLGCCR

[10] = system: Mast/stem cell growth factor receptor Kit (Homo sapiens), P10721 [D816H]; test: Binding affinity to human partial length KIT D816H mutant (I571 to D952 residues) expressed in mammalian expression system assessed as residual binding level at 1 uM by Kinomescan method relative to control; outline: as §1
[11] = system: Mast/stem cell growth factor receptor Kit (Homo sapiens), P10721 [V559D]; test: Binding affinity to human partial length KIT V559D mutant (Y545 to D952 residues) expressed in bacterial expression system assessed as residual binding level at 1 uM by Kinomescan method relative to control; outline: as §1
Sequence of Mast/stem cell growth factor receptor Kit (Homo sapiens), P10721 [V559D] (P10721 whole entry V559D, the tested form may be a part): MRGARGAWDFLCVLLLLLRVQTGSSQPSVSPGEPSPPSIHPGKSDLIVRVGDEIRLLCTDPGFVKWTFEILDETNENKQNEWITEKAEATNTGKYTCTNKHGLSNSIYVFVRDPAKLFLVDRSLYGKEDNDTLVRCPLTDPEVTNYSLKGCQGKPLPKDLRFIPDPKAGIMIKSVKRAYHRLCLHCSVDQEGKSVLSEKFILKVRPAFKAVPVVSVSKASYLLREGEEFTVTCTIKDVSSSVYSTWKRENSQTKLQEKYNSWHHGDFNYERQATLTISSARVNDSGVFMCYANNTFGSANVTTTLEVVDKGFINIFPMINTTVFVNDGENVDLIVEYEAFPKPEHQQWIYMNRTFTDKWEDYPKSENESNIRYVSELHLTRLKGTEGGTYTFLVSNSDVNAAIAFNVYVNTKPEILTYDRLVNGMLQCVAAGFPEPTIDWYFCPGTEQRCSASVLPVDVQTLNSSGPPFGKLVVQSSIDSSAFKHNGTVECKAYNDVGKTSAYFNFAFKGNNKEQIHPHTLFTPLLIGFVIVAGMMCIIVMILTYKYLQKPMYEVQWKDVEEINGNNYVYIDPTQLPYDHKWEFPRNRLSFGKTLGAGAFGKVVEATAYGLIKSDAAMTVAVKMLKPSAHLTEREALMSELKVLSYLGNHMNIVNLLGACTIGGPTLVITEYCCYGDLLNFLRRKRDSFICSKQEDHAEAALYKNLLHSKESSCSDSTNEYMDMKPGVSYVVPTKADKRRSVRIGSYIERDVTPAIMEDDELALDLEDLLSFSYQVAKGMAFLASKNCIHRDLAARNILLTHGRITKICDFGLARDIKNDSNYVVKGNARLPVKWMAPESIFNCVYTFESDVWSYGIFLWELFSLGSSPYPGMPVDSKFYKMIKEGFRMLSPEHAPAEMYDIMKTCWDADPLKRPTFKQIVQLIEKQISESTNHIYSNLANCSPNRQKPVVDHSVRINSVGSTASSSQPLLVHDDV

[12] = target: Cyclin-dependent kinase 17 (Homo sapiens) (UniProt Q00537); test: Binding affinity to wild-type human full length PCTK2 (M1 to F523 residues) expressed in bacterial expression system assessed as residual binding level at 1 uM by Kinomescan method relative to control; outline: as §2
[13] = target: 3-phosphoinositide-dependent protein kinase 1 (Homo sapiens) (UniProt O15530); test: Binding affinity to wild-type human full length PDPK1 (M1 to Q556 residues) expressed in bacterial expression system assessed as residual binding level at 1 uM by Kinomescan method relative to control; outline: as §2
Sequence of 3-phosphoinositide-dependent protein kinase 1 (Homo sapiens) (O15530 whole entry, the tested form may be a part): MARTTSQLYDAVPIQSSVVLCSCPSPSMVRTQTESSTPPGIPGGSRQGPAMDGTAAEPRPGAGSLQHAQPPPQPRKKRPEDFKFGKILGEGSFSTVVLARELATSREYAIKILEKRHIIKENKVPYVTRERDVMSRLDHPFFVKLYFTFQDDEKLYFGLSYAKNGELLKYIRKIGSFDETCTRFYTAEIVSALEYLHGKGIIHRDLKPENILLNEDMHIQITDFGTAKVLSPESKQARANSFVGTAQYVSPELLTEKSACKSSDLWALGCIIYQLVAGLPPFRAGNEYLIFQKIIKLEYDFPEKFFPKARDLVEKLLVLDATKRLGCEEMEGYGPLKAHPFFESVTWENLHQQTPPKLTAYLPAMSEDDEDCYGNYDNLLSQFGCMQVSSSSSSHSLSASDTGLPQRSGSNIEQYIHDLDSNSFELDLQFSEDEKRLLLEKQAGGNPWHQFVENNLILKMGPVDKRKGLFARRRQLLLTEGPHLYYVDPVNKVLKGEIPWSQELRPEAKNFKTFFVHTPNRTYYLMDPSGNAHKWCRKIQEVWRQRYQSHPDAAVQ

[14] = target: Phosphatidylinositol 4-phosphate 5-kinase type-1 alpha (Homo sapiens) (UniProt Q99755); test: Binding affinity to wild-type human full length PIP5K1A (M1 to H562 residues) expressed in bacterial expression system assessed as residual binding level at 1 uM by Kinomescan method relative to control; outline: as §2
[15] = target: Serine/threonine-protein kinase N2 (Homo sapiens) (UniProt Q16513); test: Binding affinity to wild-type human partial length PKN2 (E634 to C984 residues) expressed in bacterial expression system assessed as residual binding level at 1 uM by Kinomescan method relative to control
[16] = target: Serine/threonine-protein kinase RIO2 (Homo sapiens) (UniProt Q9BVS4); test: Binding affinity to wild-type human partial length RIOK2 (M1 to D313 residues) expressed in mammalian expression system assessed as residual binding level at 1 uM by Kinomescan method relative to control
Sequence of Serine/threonine-protein kinase RIO2 (Homo sapiens) (Q9BVS4 whole entry, looked up, the tested form may be a part): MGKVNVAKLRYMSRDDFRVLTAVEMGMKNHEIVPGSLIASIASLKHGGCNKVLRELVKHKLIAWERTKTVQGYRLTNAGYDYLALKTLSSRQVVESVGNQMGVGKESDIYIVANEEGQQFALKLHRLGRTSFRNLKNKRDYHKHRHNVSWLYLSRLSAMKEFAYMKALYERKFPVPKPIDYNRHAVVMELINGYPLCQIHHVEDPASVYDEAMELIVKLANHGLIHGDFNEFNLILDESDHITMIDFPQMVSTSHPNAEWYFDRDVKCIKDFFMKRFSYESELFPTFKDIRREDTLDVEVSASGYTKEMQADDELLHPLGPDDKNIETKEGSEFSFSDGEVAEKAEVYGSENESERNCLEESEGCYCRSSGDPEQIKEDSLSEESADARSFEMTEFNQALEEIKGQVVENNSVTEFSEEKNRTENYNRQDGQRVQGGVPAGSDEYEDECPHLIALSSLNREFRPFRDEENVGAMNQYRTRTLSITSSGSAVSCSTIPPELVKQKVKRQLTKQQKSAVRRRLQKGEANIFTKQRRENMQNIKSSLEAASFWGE
Outline: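 KINOMEscan competition binding against a panel of 468 purified kinases/mutants, compound tested at 1 μM; readout is relative binding activity versus control.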

[17] = target: Non-receptor tyrosine-protein kinase TNK1 (Homo sapiens) (UniProt Q13470); test: Binding affinity to wild-type human full length TNK1 (M1 to P661 residues) expressed in bacterial expression system assessed as residual binding level at 1 uM by Kinomescan method relative to control
Outline: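 KINOMEscan competition binding against 468 purified kinases/mutants, test compound at 1 µM; residual binding relative to control.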

[18] = target: Testis-specific serine/threonine-protein kinase 3 (Homo sapiens) (UniProt Q96PN8); test: Binding affinity to wild-type human full length TSSK3 (M1 to T268 residues) expressed in mammalian expression system assessed as residual binding level at 1 uM by Kinomescan method relative to control; outline: as §2
Sequence of Testis-specific serine/threonine-protein kinase 3 (Homo sapiens) (Q96PN8 whole entry, the tested form may be a part): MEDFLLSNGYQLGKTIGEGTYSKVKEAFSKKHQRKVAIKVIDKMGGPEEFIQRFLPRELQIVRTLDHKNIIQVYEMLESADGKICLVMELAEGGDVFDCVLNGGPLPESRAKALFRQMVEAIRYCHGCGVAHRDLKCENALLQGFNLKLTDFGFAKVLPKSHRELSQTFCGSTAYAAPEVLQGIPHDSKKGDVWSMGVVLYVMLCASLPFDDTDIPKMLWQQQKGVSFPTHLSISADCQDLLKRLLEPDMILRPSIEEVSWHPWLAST

[19] = target: Tyrosine-protein kinase TXK (Homo sapiens) (UniProt P42681); test: Binding affinity to wild-type human partial length TXK (L238 to W527 residues) expressed in bacterial expression system assessed as residual binding level at 1 uM by Kinomescan method relative to control
Sequence of Tyrosine-protein kinase TXK (Homo sapiens) (P42681 whole entry, the tested form may be a part): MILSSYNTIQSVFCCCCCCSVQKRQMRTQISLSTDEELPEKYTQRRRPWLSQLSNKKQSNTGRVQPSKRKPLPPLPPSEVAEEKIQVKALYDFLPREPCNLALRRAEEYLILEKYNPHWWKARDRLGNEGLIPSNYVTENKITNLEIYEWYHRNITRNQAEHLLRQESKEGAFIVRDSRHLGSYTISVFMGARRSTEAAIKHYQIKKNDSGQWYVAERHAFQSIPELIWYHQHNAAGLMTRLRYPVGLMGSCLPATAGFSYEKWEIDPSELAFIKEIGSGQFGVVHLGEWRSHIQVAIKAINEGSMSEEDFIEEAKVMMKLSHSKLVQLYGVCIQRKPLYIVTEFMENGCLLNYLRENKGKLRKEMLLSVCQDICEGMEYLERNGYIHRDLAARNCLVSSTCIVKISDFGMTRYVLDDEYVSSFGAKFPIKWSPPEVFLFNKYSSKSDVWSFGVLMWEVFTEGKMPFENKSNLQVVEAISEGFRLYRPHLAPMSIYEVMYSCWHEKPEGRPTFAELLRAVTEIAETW

[20] = target: Platelet-derived growth factor receptor beta (Homo sapiens, UniProt P09619); test: Inhibition of PDGFRbeta (unknown origin) using poly(4:1 Glu,Tyr) peptide as substrate preincubated for 1 hr followed by addition of ATP and measured after 30 mins by ADP-Glo bioluminescence assay
Sequence of Platelet-derived growth factor receptor beta (P09619 whole entry): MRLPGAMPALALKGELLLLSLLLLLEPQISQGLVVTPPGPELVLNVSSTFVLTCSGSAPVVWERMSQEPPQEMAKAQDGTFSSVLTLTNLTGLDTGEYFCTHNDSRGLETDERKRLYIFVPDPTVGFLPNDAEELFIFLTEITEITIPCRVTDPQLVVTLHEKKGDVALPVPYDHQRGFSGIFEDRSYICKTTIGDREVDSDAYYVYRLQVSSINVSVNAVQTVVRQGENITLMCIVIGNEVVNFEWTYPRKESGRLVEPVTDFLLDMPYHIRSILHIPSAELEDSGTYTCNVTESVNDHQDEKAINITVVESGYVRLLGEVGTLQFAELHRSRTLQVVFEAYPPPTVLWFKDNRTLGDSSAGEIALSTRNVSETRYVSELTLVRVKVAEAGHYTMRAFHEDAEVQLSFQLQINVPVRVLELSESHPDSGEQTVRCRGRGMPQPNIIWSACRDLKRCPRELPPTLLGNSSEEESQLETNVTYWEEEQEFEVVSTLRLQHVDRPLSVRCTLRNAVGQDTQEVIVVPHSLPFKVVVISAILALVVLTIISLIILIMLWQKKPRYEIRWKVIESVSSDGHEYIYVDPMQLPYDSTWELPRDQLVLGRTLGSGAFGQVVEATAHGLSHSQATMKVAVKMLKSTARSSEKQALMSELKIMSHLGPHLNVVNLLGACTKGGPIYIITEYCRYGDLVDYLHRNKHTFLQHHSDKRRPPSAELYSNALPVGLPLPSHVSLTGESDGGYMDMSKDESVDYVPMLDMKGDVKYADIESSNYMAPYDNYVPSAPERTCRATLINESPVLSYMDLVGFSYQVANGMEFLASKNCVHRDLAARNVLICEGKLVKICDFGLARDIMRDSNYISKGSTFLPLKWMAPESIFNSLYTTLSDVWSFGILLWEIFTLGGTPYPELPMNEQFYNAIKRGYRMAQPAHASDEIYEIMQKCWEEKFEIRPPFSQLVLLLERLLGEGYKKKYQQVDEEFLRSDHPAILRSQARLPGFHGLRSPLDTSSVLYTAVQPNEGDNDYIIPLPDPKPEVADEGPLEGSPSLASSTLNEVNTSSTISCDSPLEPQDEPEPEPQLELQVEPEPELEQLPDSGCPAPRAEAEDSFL

[21] = target: Platelet-derived growth factor receptor alpha (Homo sapiens, UniProt P16234); test: Inhibition of PDGFRalpha in human EOL-1 cells assessed as decrease in STAT5 phosphorylation at Y694 residue up to 300 nM after 2 hrs by Western blot analysis; format: cell-based

Cc1ccc(NC(=O)c2ccc(CN(CCN(C)C)C(=O)c3cccnc3)cc2)cc1Nc1nccc(-c2cccnc2)n1
Activity [1]: 69% | Activity [2]: 93% | Activity [3]: 100% | Activity [4]: 100% | Activity [5]: 89% | Activity [6]: 95% | Activity [7]: 81% | Activity [8]: 98% | Activity [9]: 48% | Activity [10]: 100% | Activity [11]: 0.8% | Activity [12]: 99% | Activity [13]: 100% | Activity [14]: 100% | Activity [15]: 96% | Activity [16]: 87% | Activity [17]: 87% | Activity [18]: 100% | Activity [19]: 100% | IC50 [20]: 6.11 µM | inhibition [21]: Active
